Assay outcomes (PubChem BioAssay)
This is a sample that favours compounds with a hit; in the whole collection about 1.8% have one here.
NSD2 HMT inh – NSD2 (human) methyltransferase inhibition | O96028 | AID 743445 | inhibition, % at 12.5 µM | NSD2 peptide methylation, AlphaScreen, 120 min | 310,000 compounds, 0.54% hits; in the data active = inhibition above about 50%
Target sequence (O96028 whole entry, looked up): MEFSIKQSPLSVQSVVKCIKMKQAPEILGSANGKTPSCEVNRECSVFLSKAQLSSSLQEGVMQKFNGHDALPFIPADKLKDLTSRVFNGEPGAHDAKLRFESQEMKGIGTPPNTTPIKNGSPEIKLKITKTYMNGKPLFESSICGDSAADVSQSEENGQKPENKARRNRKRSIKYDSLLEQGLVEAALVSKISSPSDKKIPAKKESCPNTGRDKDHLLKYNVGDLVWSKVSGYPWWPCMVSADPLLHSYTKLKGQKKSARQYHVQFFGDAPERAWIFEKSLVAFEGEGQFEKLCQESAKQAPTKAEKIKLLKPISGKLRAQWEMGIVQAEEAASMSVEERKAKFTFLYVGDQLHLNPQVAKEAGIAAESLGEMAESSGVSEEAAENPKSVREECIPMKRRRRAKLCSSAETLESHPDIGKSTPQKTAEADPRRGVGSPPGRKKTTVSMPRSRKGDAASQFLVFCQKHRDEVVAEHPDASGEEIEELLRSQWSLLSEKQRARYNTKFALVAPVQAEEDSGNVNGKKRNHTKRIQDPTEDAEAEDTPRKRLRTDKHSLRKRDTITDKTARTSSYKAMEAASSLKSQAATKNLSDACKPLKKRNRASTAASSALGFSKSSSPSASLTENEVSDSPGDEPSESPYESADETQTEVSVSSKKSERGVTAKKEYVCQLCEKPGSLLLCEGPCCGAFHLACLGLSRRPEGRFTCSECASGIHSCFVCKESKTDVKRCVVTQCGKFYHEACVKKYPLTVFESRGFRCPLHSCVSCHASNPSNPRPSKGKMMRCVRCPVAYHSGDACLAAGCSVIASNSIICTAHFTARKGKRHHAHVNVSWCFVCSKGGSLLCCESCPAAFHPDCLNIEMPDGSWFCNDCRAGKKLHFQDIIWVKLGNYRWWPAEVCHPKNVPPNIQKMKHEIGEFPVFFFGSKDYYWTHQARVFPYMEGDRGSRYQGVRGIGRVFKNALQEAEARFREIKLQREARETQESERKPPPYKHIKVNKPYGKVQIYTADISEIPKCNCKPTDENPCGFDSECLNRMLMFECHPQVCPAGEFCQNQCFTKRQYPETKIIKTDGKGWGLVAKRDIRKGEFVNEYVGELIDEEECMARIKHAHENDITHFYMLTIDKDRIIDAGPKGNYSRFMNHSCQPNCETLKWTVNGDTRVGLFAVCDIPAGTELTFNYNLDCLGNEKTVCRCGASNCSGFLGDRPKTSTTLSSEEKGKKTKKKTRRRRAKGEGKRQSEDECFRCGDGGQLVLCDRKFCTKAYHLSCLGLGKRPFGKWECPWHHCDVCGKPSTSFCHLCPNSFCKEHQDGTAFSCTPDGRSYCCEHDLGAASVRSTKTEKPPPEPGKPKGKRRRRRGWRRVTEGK
MBD2 inh – inhibitors of human MBD2 binding to methylated oligonucleotide. Q9UBB5. TR-FRET. inhibition, % at 4.4 µM. 370,000 compounds, 0.31% hits; in the data active = inhibition above about 13%
Casp6 inh – blocks human caspase-6 cleavage activity; 350,000 compounds, 0.53% hits; P55212; purified caspase-6, Z-VEID-R110 cleavage fluorescence; AID 686996; inhibition, % at 12.5 µM;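 active = mean inhibition across replicates at least about 35%, with every replicate also reaching that limit, limit read from the data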;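 also: 0% = median of neutral control wells and 100% = no fluorescence left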
LEDGF integ inh – blocks HIV-1 LEDGF/p75-dependent DNA integration. AID 743269. 370,000 compounds, 0.64% hits. inhibition, % at 3.7 µM. TR-FRET IN-LEDGF/p75 DNA integration, Eu/Cy5;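 active = inhibition above the screen-wide mean plus 3 SD, cut at about 13% in these data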;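 also: signal is the Cy5 over europium emission ratio at 671 and 618 nm; 0% = plate median of compound wells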
UHRF1 binding – blocks human UHRF1 binding to methylated DNA; Q96T88; UHRF1 binding to methylated oligo, TR-FRET; inhibition, % at 4.4 µM; 370,000 compounds, 0.75% hits; AID 687016;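 also: UHRF1 SRA domain binding a hemimethylated CpG hairpin DNA probe; 0% = median of test compound wells and 100% = reference inhibitor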
TDP2 absorb – blocks human TDP2 phosphodiesterase activity. recombinant TDP2, T5PNP hydrolysis, p-nitrophenol absorbance 415 nm. 370,000 compounds, 0.34% hits. O95551. inhibition, % at 12.8 µM;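 active = inhibition above the mean of all tested compounds plus 3 SD, set per campaign, cut at about 25% in these data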;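 also: 0% = DMSO with enzyme and 100% = buffer with substrate but no TDP2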
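Assay system: recombinant human TDP2 / Reagent: T5PNP substrate at 5 mM, a TopII-DNA adduct mimic / Measured by: epi absorbance from released p-nitrophenol / Evaluation: % inhibition relative to enzyme-containing and enzyme-free wells / Control set: enzyme-free and DMSO wells / Replicates: each compound tested once, singlicate / Schedule: enzyme reaction with compound for 2 h at 37 °C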
UHRF1 ctr MBD2 – counter-screen for MBD2 inhibitors: human UHRF1 methylated DNA binding inhibitors; 1,000 compounds, 25% hits; shares compounds with MBD2 inh; UHRF1 binding to methylated oligonucleotide, TR-FRET; inhibition, % at 4.4 µM;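 also: UHRF1 SRA domain binding a labeled hemimethylated CpG hairpin DNA; 0% = vehicle only and 100% = reference inhibitor with vehicle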
MBD2 DBD conf – MBD2-DBD methyl-DNA binding inhibition, TR-FRET confirmation. AID 720531. TR-FRET MBD2-DBD binding to methylated oligonucleotide. shares compounds with MBD2 inh. 1,000 compounds, 26% hits. inhibition, % at 4.4 µM; in the data active = inhibition above about 14%
TDP2 inh conf – human TDP2 inhibition, confirmation; shares compounds with TDP2 absorb; recombinant human TDP2, absorbance read-out; inhibition, % at 12.8 µM; 1,100 compounds, 22% hits; AID 743263; in the data active = inhibition above about 25%;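 also: 0% = vehicle with enzyme and 100% = no enzyme buffer only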
IN multimer act – activates HIV-1 integrase multimerization in LEDGF counter-screen; shares compounds with LEDGF integ inh; TR-FRET HIV-1 integrase multimerization, biochemical; activation, % at 7.7 µM; 2,000 compounds, 17% hits; AID 1053131; in the data active = activation above about 8.9%
TR-FRET interf – TR-FRET optical interference, LEDGF/p75 integration counter-screen | shares compounds with LEDGF integ inh | TR-FRET optical interference counterscreen, HIV-1 IN multimerization | inhibition, % at 7.7 µM | 2,000 tested, under 10 active | AID 1053135;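 active = inhibition above the mean over all tested compounds plus 3 SD, which no compound reached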;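 also: 0% = integrase with antibodies and DMSO and 100% = antibodies without integrase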
IN-LEDGF confirm – LEDGF/p75-dependent HIV-1 integration inhibition, confirmation. shares compounds with LEDGF integ inh. TR-FRET LEDGF/p75-dependent HIV-1 integration, biochemical. inhibition, % at 3.7 µM. 2,000 compounds, 36% hits; in the data active = inhibition above about 14%
Starred values were filed as active, the others as inactive; / = no result given. Rule as the data show it, unless noted: active = inhibition above about 21%; inactive = the rest.

SMILES | NSD2 HMT inh | MBD2 inh | Casp6 inh | LEDGF integ inh | UHRF1 binding | TDP2 absorb | UHRF1 ctr MBD2 | MBD2 DBD conf | IN multimer act | TR-FRET interf | IN-LEDGF confirm | others
O=C(c1cccnc1)N1CCCCN2[C@H](CO)[C@@H](c3ccc(C#Cc4ccccc4)cc3)[C@H]2C1 | / | / | -2 | / | / | / | / | / | / | / | /
Cc1cc(C(=O)Nc2cccc3c2O[C@H](CN(C)C(=O)Nc2ccc(F)cc2)[C@H](C)CN([C@@H](C)CO)C3=O)n(C)n1 | / | / | 1 | / | / | / | / | / | / | / | /
CCNC(=O)C[C@@H]1CC[C@H]2[C@H](COc3ccc(NC(=O)C4CCOCC4)cc3C(=O)N2C)O1 | / | / | -1 | / | / | / | / | / | / | / | /
CC(C)NC(=O)Nc1cccc2c1O[C@@H](CN(C)S(C)(=O)=O)[C@@H](C)CN([C@@H](C)CO)C2=O | / | / | 6 | / | / | / | / | / | / | / | /
O=C1CCCC2=C1C(c1ccco1)Nc1ccc3ccccc3c12 (stereo not drawn) | 13 | 22* | / | 33* | 50* | -10 | 48* | 21* | 4 | -19 | 53*
Cc1ccc(NC(=O)CCNC(=O)c2ccco2)cc1 | -3 | -4 | / | -2 | 3 | -8 | / | / | / | / | /
CCN(CC)CCCN1C=C2C(=O)C(C)(OC(=O)CCC(=O)OC)C(=O)C=C2C=C1C1CC1 (stereo not drawn) | / | 0 | -92 | 2 | 1 | 21 | / | / | / | / | /
CO[C@@H]1CN(C)C(=O)c2ccc(NS(C)(=O)=O)cc2OC[C@H](C)N(C(=O)C2CCCC2)C[C@H]1C | / | / | 3 | / | / | / | / | / | / | / | /
C=C(C)C(=O)Oc1ccc(N=Nc2ccc(C)cc2)ccc1=O | 13 | 38* | 80* | 18* | 62* | 6 | 66* | 43* | 31* | -157 | 26*
O=C1/C(=C/C=C/c2ccco2)SC(=S)N1c1ccc(O)cc1 | 11 | 41* | 76* | 76* | 87* | 26* | 20 | 6 | 19* | -67 | 73* | TDP2 inh conf=14
Oc1ccc(/C=N/NC(=S)Nc2cccnc2)c(O)c1O | / | 30* | 49* | 84* | 64* | 35* | -6 | -2 | 30* | -152 | 84* | TDP2 inh conf=5
O=C(OCC(=O)c1ccc[nH]1)c1ccc(Br)cc1 | -2 | 4 | 0 | 5 | 16 | 8 | / | / | / | / | /
O=C(NCc1ccc(Cl)cc1)c1ccc(NC(=O)C2CCCO2)cc1 (stereo not drawn) | 21 | 0 | -2 | 3 | 0 | 14 | / | / | / | / | /
O=C(N/N=C/c1cccc(F)c1)c1cc(-c2ccco2)nc2ccccc12 | 2 | 24* | / | 20* | 30* | 4 | 42* | 36* | 21* | -107 | 49*
O=C(NCc1ccncn1)[C@@H]1[C@@H](CO)[C@@H]2Cn3c(cccc3=O)[C@H]1N2CC1CC1 | / | / | -1 | / | / | / | / | / | / | / | /
O=C(COC(=O)/C=C/c1ccco1)Nc1ncc(C(F)(F)F)cc1Cl | 15 | 14* | 53* | 31* | 55* | 2 | 27* | 9 | 4 | -20 | 14*
O=S(=O)(N[C@H]1CC[C@H](CCNS(=O)(=O)c2ccccc2Cl)O[C@@H]1CO)c1ccccc1 | / | / | -1 | / | / | / | / | / | / | / | /
Cc1ccc(S(=O)(=O)N(C)C[C@@H]2Oc3ccc(NC(=O)c4ccncc4)cc3C(=O)N([C@@H](C)CO)C[C@H]2C)cc1 | / | / | 0 | / | / | / | / | / | / | / | /
O=C(O)c1ccccc1-c1ccc(C=c2sc3nc4cc(Br)cnc4n3c2=O)o1 | / | 55* | / | 29* | 95* | -11 | 72* | 63* | -3 | 13 | 17*
CCC(=O)Nc1ccc2c(c1)C(=O)N(C)[C@H]1CC[C@@H](CC(=O)NCc3ccccc3Cl)O[C@@H]1CO2 | / | / | 0 | / | / | / | / | / | / | / | /
